Key:
Format in all cases: functional, cell-based
[1] = Cytotoxicity against human CNE2 cells after 72 hrs by MTT assay; conditions: CNE-2, 72 h
How it was run: (§1)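 Log-phase cells: KB, CNE2, MGC-803 and GLC-82 grown in RPMI 1640 + 10% fetal calf serum; MCF-7 in DMEM + 10% fetal calf serum. Seeded at 1.5×10⁴ cells/mL (KB), 2.0×10⁴ (CNE2, MGC-803, GLC-82) or 2.5×10⁴ (MCF-7), 37 °C, 5% CO₂, 24 h. Compound exposure 72 h, 37 °C. MTT (5 mg/mL saline stock) 3 h. A570, reference 655 nm. IC₅₀ versus untreated control, ≥3 experiments.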

[2] = Cytotoxicity against human GLC82 cells after 72 hrs by MTT assay; conditions: GLC82, 72 h; how it was run: as §1
MGC-803 = assay: Cytotoxicity against human MGC803 cells after 72 hrs by MTT assay; conditions: MGC-803, 72 h; how it was run: as §1
MCF7 = assay: Cytotoxicity against human MCF7 cells after 72 hrs by MTT assay; conditions: MCF7, 72 h; how it was run: as §1
KB = assay: Cytotoxicity against human KB cells after 72 hrs by MTT assay; how it was run: as §1

## O=C(NC(=S)NNc1ncnc2ccccc12)c1ccc(F)cc1
[1]
  IC50: 2.84 µM
[2]
  IC50: 6.07 µM
MGC-803
  IC50: 3.6 µM
MCF7
  IC50: 4.59 µM
KB
  IC50: 1.87 µM

## O=C(NC(=S)NNc1ncnc2ccccc12)c1cccc(Cl)c1
[1]
  IC50: 2.92 µM
[2]
  IC50: 3.24 µM
MGC-803
  IC50: 4.54 µM
MCF7
  IC50: 3.54 µM
KB
  IC50: 4.74 µM

## Cc1ccc(C(=O)NC(=S)NNc2ncnc3ccccc23)cc1
[1]
  IC50: 17.2 µM
[2]
  IC50: 11.2 µM
MGC-803
  IC50: 3.76 µM
MCF7
  IC50: 7.82 µM
KB
  IC50: 10.1 µM

## COc1cc2ncnc(NNC(=S)NC(=O)c3ccc(Cl)cc3)c2cc1OC
[1]
  IC50: 7.53 µM
[2]
  IC50: 9.62 µM
MGC-803
  IC50: 3.71 µM
MCF7
  IC50: 8.94 µM
KB
  IC50: 4.59 µM

## COc1cc2ncnc(NNC(=S)NC(=O)c3ccc(C(F)(F)F)cc3)c2cc1OC
[1]
  IC50: 16.5 µM
[2]
  IC50: 16.5 µM
MGC-803
  IC50: 9.28 µM
MCF7
  IC50: 16.8 µM
KB
  IC50: 8.84 µM

## O=C(NC(=S)NNc1ncnc2ccccc12)c1ccccc1Cl
[1]
  IC50: 6.09 µM
[2]
  IC50: 10.8 µM
MGC-803
  IC50: 9.14 µM
MCF7
  IC50: 10.5 µM
KB
  IC50: 7.71 µM

## O=C(NC(=S)NNc1ncnc2ccccc12)c1ccccc1
[1]
  IC50: 1.49 µM
[2]
  IC50: 8.37 µM
MGC-803
  IC50: 6.99 µM
MCF7
  IC50: 5.96 µM
KB
  IC50: 2.33 µM

## COc1cc2ncnc(NNC(=S)NC(=O)c3ccccc3C)c2cc1OC
[1]
  IC50: 10.5 µM
[2]
  IC50: 21.5 µM
MGC-803
  IC50: 11.1 µM
MCF7
  IC50: 19.3 µM
KB
  IC50: 11.4 µM

## O=C(NC(=S)NNc1ncnc2ccccc12)c1ccc(C(F)(F)F)cc1
[1]
  IC50: 22.5 µM
[2]
  IC50: 12.2 µM
MGC-803
  IC50: 10.6 µM
MCF7
  IC50: 8.05 µM
KB
  IC50: 7.92 µM

## O=c1[nH]cc(F)c(=O)[nH]1 [FLUOROURACIL]
[1]
  IC50: 15.1 µM
[2]
  IC50: 17.4 µM
MGC-803
  IC50: 18.5 µM
MCF7
  IC50: 14.2 µM
KB
  IC50: 8.28 µM

## COc1cc2ncnc(NNC(=S)NC(=O)c3ccc(F)cc3)c2cc1OC
[1]
  IC50: 16.1 µM
[2]
  IC50: 15.3 µM
MGC-803
  IC50: 8.3 µM
MCF7
  IC50: 25.8 µM
KB
  IC50: 4.53 µM

## COc1cc2ncnc(NNC(=S)NC(=O)c3ccc(C)cc3)c2cc1OC
[1]
  IC50: 33.3 µM
[2]
  IC50: 29.9 µM
MGC-803
  IC50: 19.7 µM
MCF7
  IC50: 22.3 µM
KB
  IC50: 24.2 µM

## COc1ccccc1C(=O)NC(=S)NNc1ncnc2ccccc12
[1]
  IC50: 15.7 µM
[2]
  IC50: 9.5 µM
MGC-803
  IC50: 14.3 µM
MCF7
  IC50: 8.7 µM
KB
  IC50: > 50 µM

## Cc1ccccc1C(=O)NC(=S)NNc1ncnc2ccccc12
[1]
  IC50: 5.46 µM
[2]
  IC50: 13.2 µM
MGC-803
  IC50: 4.24 µM
MCF7
  IC50: 16.5 µM
KB
  IC50: 2.77 µM

## O=C(NC(=S)NNc1ncnc2ccccc12)c1ccccc1F
[1]
  IC50: 4.61 µM
[2]
  IC50: 6.46 µM
MGC-803
  IC50: 5.01 µM
MCF7
  IC50: 5.02 µM
KB
  IC50: 2.51 µM

## O=C(NC(=S)NNc1ncnc2ccccc12)c1ccc(Cl)cc1
[1]
  IC50: 1.53 µM
[2]
  IC50: 6.68 µM
MGC-803
  IC50: 1.86 µM
MCF7
  IC50: 5.96 µM
KB
  IC50: 3.94 µM

## COc1cc2ncnc(NNC(=S)NC(=O)c3cccc(Cl)c3)c2cc1OC
[1]
  IC50: 7.46 µM
[2]
  IC50: 8.37 µM
MGC-803
  IC50: 4.06 µM
MCF7
  IC50: 11.5 µM
KB
  IC50: 4.83 µM

## COc1cc2ncnc(NNC(=S)NC(=O)c3ccccc3Cl)c2cc1OC
[1]
  IC50: 9.67 µM
[2]
  IC50: 10 µM
MGC-803
  IC50: 6.44 µM
MCF7
  IC50: 23.1 µM
KB
  IC50: 3.56 µM

## COc1cc2ncnc(NNC(=S)NC(=O)c3ccccc3OC)c2cc1OC
[1]
  IC50: 8.41 µM
[2]
  IC50: 16 µM
MGC-803
  IC50: 1.59 µM
MCF7
  IC50: 8.8 µM
KB
  IC50: 3.85 µM

## COc1cc2ncnc(NNC(=S)NC(=O)c3ccccc3)c2cc1OC
[1]
  IC50: 8.18 µM
[2]
  IC50: 6.55 µM
MGC-803
  IC50: 3.05 µM
MCF7
  IC50: 6.99 µM
KB
  IC50: 3.77 µM

## COc1cc2ncnc(NNC(=S)NC(=O)c3ccccc3F)c2cc1OC
[1]
  IC50: 12.7 µM
[2]
  IC50: 8.64 µM
MGC-803
  IC50: 2.39 µM
MCF7
  IC50: 8.5 µM
KB
  IC50: 4.07 µM
